Assay type in all cases: cell-based
Data set [1] deals with SK-N-BE(2). Put plainly: Cytotoxicity in human SKNBE2 cells assessed as reduction in cell viability at 0.01 to 1 uM incubated for 18 hrs by Cell Titer-Glo assay. The settings on record: dose 0.01-1 µM. The gist of the method: (§1)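 Cells seeded at 1.5 million per 10-cm dish. Next day they were replated at 10,000 cells/well and rested 4 h. Ligand or vehicle (water, ethanol or DMSO, by ligand) was added in dose-response format in quadruplicate. After 18 h, viability was read by CellTiter-Glo luminescence. Data are mean ± s.e.m., generally representative of 2 independent experiments. One-way ANOVA versus vehicle.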

Data set [2] relates to PC-12. Put plainly: Cytotoxicity in rat PC-12 cells assessed as reduction in cell viability at 0.01 to 1 uM incubated for 18 hrs by Cell Titer-Glo assay. The note with it: pc-12, 18 h, dose 0.01-1 µM. The gist of the method:
as §1

For data set [3], the system named is HEK-293T. Put plainly: Cytotoxicity in human HEK293T cells assessed as reduction in cell viability at 0.01 to 1 uM incubated for 18 hrs by Cell Titer-Glo assay. The note with it: dose 0.01-1 µM. Summed up: as §1
In data set [4] the test system is SKNBE2. Put plainly: Modulation of Gal4-fused VP16 expressed in SKNBE(2) cells co-transfected with UAS repoter gene assessed as increase in luciferase activity at 0.01 to 1 uM incubated for 18 hrs by luciferase reporter gene assay. The note with it: Human alphaherpesvirus 2, filed as modulator, dose 0.01-1 µM. The gist of the method:
(§2)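 Cells in 10-cm dishes were transfected with Gal4-VP16 expression plasmid (2 μg) plus 5xUAS-luciferase reporter (2 μg) for 18 h. They were replated at 10,000 cells/well for 4 h, then given ligand or vehicle (water, ethanol or DMSO) in quadruplicate for 18 h. Luciferase was read with Britelite Plus. Fold change is versus vehicle-treated cells, with one-way ANOVA versus vehicle.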

Data set [5] deals with HEK293T. In words: Modulation of Gal4-fused VP16 expressed in HEK293T cells co-transfected with UAS repoter gene assessed as increase in luciferase activity at 0.01 to 1 uM incubated for 18 hrs by luciferase reporter gene assay. The settings on record: Human alphaherpesvirus 2, filed as modulator, dose 0.01-1 µM. The gist of the method:
as §2

For data set [6], the system named is PC-12. In words: Modulation of Gal4-fused VP16 expressed in PC12 cells co-transfected with UAS repoter gene assessed as increase in luciferase activity at 0.01 to 1 uM incubated for 18 hrs by luciferase reporter gene assay. The note with it: Human alphaherpesvirus 2, filed as modulator, dose 0.01-1 µM. Summed up: as §2
In data set [7] the target is Nuclear receptor subfamily 4 group A member 2 (Homo sapiens) (UniProt P43354). Put plainly: Modulation of full length human Nurr1 expressed in SKNBE(2) cells co-transfected with RXRalpha and luciferase reporter plasmid harboring NBRE response element assessed as increase in luciferase activity incubated for 18 hrs by luciferase reporter gene assay. The note with it: SKNBE2, filed as modulator, dose 0.01-1 µM. Summed up:
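SK-N-BE(2)-C cells were kept in 1:1 EMEM/F12 with 10% FBS at 37°C and 5% CO2. They were cotransfected with full-length Nurr1 (1 μg), full-length RXRα (1 μg) and 3xNBRE- or 3xNurRE-luc reporter (6 μg) for 18 h, replated at 10,000 cells/well for 4 h, and then treated with ligand or vehicle in quadruplicate for 18 h. The readout was luciferase luminescence as fold over vehicle, reported as mean ± s.e.m. (n=4) from 2 independent experiments, one-way ANOVA.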

Data set [8] has the same target. Put plainly: Modulation of full length human Nurr1 expressed in PC12 cells co-transfected with RXRalpha and luciferase reporter plasmid harboring NurRE response element assessed as increase in luciferase activity incubated for 18 hrs by luciferase reporter gene assay. The note with it: PC-12, filed as modulator, dose 0.01-1 µM. The gist of the method: (§3)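 PC12 cells were grown at 37°C and 5% CO2 in […] medium with 15% horse serum and 2.5% FBS. They were transfected with full-length Nurr1 (1 μg) plus full-length RXRα (1 μg) and 3xNBRE- or 3xNurRE-luciferase reporter (6 μg) for 18 h, then replated at 10,000 cells/well for 4 h. Ligand or vehicle (water, ethanol or DMSO) was added in quadruplicate for 18 h. Luminescence was read as fold change over vehicle. Results are mean ± s.e.m., n=4, from 2 independent experiments, analysed by one-way ANOVA against vehicle.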

The target is the same in data set [9]. In words: Modulation of full length human Nurr1 expressed in PC12 cells co-transfected with RXRalpha and luciferase reporter plasmid harboring NBRE response element assessed as increase in luciferase activity incubated for 18 hrs by luciferase reporter gene assay. The settings on record: PC-12, filed as modulator, dose 0.01-1 µM. Summed up:
as §3

For data set [10] the target is unchanged. Put plainly: Modulation of full length human Nurr1 expressed in HEK293T cells co-transfected with RXRalpha and luciferase reporter plasmid harboring NurRE response element assessed as increase in luciferase activity incubated for 18 hrs by luciferase reporter gene assay. The note with it: filed as modulator, dose 0.01-1 µM. The gist of the method:
(§4)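 Full-length Nurr1 plasmid, alone (2 μg) or 1 μg plus full-length RXRα (1 μg), cotransfected with 3xNBRE- or 3xNurRE-luciferase reporter (6 μg) using Lipofectamine 2000, 18 h. Cells replated at 10,000/well for 4 h. Four ligand concentrations, or vehicle (water, ethanol or DMSO), added in quadruplicate for 18 h. Luciferase read. Fold change vs vehicle, mean ± s.e.m., one-way ANOVA vs vehicle.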

Data set [11] shares this target. Put plainly: Modulation of full length human Nurr1 expressed in HEK293T cells co-transfected with RXRalpha and luciferase reporter plasmid harboring NBRE response element assessed as increase in luciferase activity incubated for 18 hrs by luciferase reporter gene assay. The settings on record: filed as modulator, dose 0.01-1 µM. The gist of the method:
as §4

The target is the same in data set [12]. Put plainly: Modulation of full length human Nurr1 expressed in SKNBE(2) cells co-transfected with luciferase reporter plasmid harboring NurRE response element assessed as increase in luciferase activity incubated for 18 hrs by luciferase reporter gene assay. The note with it: SKNBE2, filed as modulator, dose 0.01-1 µM.
For data set [13] the target is unchanged. Put plainly: Modulation of full length human Nurr1 expressed in SKNBE(2) cells co-transfected with luciferase reporter plasmid harboring NBRE response element assessed as increase in luciferase activity incubated for 18 hrs by luciferase reporter gene assay. The note with it: SKNBE2, filed as modulator, dose 0.01-1 µM. Summed up: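 Transfection of SK-N-BE(2)-C cells (1:1 EMEM/F12, 10% FBS, 37°C, 5% CO2) used full-length Nurr1 alone (2 μg, no RXRα) with 3xNBRE- or 3xNurRE-luciferase reporter (6 μg) for 18 h. Cells were replated at 10,000/well for 4 h, then exposed to ligand or vehicle in quadruplicate for 18 h. Luminescence was expressed as fold over vehicle, as mean ± s.e.m. (n=4) from 2 independent experiments, one-way ANOVA against vehicle.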

For data set [14] the target is unchanged. In words: Modulation of full length human Nurr1 expressed in PC12 cells co-transfected with luciferase reporter plasmid harboring NurRE response element assessed as increase in luciferase activity incubated for 18 hrs by luciferase reporter gene assay. The note with it: PC-12, filed as modulator, dose 0.01-1 µM. The gist of the method:
(§5)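 Here PC12 cells (FK-12 medium, 15% horse serum, 2.5% FBS, 37°C, 5% CO2) received full-length Nurr1 (2 μg) without RXRα, plus 3xNBRE- or 3xNurRE-luciferase reporter (6 μg), for 18 h. Cells were replated at 10,000/well for 4 h, then treated with ligand or vehicle in quadruplicate for 18 h. Luciferase luminescence was normalized to vehicle-treated cells. Results are mean ± s.e.m. (n=4) from 2 independent experiments, with one-way ANOVA against vehicle.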

Data set [15] has the same target. Put plainly: Modulation of full length human Nurr1 expressed in PC12 cells co-transfected with luciferase reporter plasmid harboring NBRE response element assessed as increase in luciferase activity incubated for 18 hrs by luciferase reporter gene assay. The settings on record: PC-12, filed as modulator, dose 0.01-1 µM. Summed up: as §5
The target is the same in data set [16]. In words: Modulation of full length human Nurr1 expressed in HEK293T cells co-transfected with luciferase reporter plasmid harboring NurRE response element assessed as increase in luciferase activity incubated for 18 hrs by luciferase reporter gene assay. The settings on record: filed as modulator, dose 0.01-1 µM. The gist of the method:
as §4

Data set [17] has the same target. In words: Modulation of full length human Nurr1 expressed in HEK293T cells co-transfected with luciferase reporter plasmid harboring NBRE response element assessed as increase in luciferase activity incubated for 18 hrs by luciferase reporter gene assay. The note with it: filed as modulator, dose 0.01-1 µM. The gist of the method: as §4
Data set [18] relates to SK-N-BE(2). Put plainly: Cytotoxicity in human SKNBE2 cells assessed as reduction in cell viability at 0.5 to 5 uM incubated for 18 hrs by Cell Titer-Glo assay. The settings on record: dose 0.5-5 µM. Summed up: as §1
For data set [19], the system named is HEK-293T. In words: Cytotoxicity in human HEK293T cells assessed as reduction in cell viability at 0.5 to 5 uM incubated for 18 hrs by Cell Titer-Glo assay. The note with it: dose 0.5-5 µM. The gist of the method:
as §1

Data set [20] has as its system PC-12. Put plainly: Cytotoxicity in rat PC-12 cells assessed as reduction in cell viability at 0.5 to 5 uM incubated for 18 hrs by Cell Titer-Glo assay. The settings on record: pc-12, 18 h, dose 0.5-5 µM. The gist of the method: as §1

The source made the active and inactive calls. No cut-off for these calls is given here.

Chain of Nuclear receptor subfamily 4 group A member 2 (Homo sapiens) (P43354 whole entry): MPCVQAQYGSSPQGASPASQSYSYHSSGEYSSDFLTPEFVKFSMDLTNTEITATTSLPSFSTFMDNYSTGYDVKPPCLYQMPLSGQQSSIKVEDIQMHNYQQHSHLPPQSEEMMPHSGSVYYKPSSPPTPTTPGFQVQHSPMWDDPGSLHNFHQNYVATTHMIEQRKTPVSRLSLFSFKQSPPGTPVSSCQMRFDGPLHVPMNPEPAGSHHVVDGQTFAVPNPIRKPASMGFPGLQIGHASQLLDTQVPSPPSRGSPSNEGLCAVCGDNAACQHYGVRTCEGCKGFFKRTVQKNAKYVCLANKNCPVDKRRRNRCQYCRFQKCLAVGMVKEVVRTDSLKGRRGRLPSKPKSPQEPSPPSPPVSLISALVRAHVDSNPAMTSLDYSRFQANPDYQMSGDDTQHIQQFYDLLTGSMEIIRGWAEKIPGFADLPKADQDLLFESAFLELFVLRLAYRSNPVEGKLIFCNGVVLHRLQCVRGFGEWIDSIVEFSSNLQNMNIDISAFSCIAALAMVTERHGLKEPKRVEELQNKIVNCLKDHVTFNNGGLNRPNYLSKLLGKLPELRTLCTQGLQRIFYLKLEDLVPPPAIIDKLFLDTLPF

In the case of `O=C(Nc1ccccc1)c1cn2cc(-c3ccccn3)ccc2n1`, the Activity result in [1] is “Non-Toxic”; in [2], “Non-Toxic”; in [3] it was “Non-Toxic”; in data set [7], “Dose-Dependent Effect”; in data set [8] it was “Dose-Dependent Effect”; in data set [9] it was “Dose-Dependent Effect”. The Activity entry in [10], in data set [11], in [12], in [13], in data set [14] and in data set [15] was “Dose-Dependent Effect” each time. Also, the Activity entry in data set [16] and in [17] was “Dose-Dependent Effect” in each case. Further, the result in data set [4], in data set [5] and in data set [6] was Active.

For the compound `O=C(O)c1ccc2nc(-c3ccc(F)cc3)[nH]c2c1`, the Activity entry in data set [18], in data set [19] and in data set [20] was “Non-Toxic” each time.

Values taken from ChEMBL document CHEMBL5030505, “Assessment of NR4A Ligands That Directly Bind and Modulate the Orphan Nuclear Receptor Nurr1” (J Med Chem, 2020).
